Assay outcomes as filed in PubChem BioAssay.
SENP6 inh = blocks the human protease SENP6; Q9GZR1; Recombinant SENP6 catalytic domain, aminoluciferin luminescence; inhibition, % at 10 µM; 330,000 compounds, 1.8% hits; AID 2599;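 active = inhibition above about 50% at the single tested dose, limit read from the data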;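 also: plate controls were DMSO wells with enzyme for no effect and DMSO wells lacking enzyme for full effect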
SENP8 block-1 = SENP8 protease inhibition. 330,000 compounds, 1.2% hits. Q96LD8. AID 2540. purified SENP8, Z-RLRGG-aminoluciferin cleavage, luminescence. inhibition, % at 10 µM; in the data active = inhibition above about 50%
Target sequence (Q96LD8 whole entry, looked up): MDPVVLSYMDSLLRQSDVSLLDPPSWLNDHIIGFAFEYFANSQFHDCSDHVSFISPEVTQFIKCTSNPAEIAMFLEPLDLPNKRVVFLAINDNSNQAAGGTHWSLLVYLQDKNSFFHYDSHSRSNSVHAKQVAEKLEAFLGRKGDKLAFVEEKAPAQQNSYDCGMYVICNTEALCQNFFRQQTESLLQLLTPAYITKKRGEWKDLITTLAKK
SENP7 block = inhibitors of human SENP7 protease; Q9BQF6; recombinant SENP7, Z-RLRGG-aminoluciferin luminescence, 40 min; inhibition, % at 5 µM; 330,000 compounds, 1.5% hits; AID 434973;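 active = inhibition above about 50% at the single test dose, limit read from the data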;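 also: plate controls were DMSO with enzyme for no effect and no enzyme buffer wells for full effect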
SENP8 block-2 = inhibitors of human SENP8 protease; recombinant SENP8, Nedd8 substrate fluorescence; inhibition, % at 20 µM; 360,000 compounds, 0.64% hits; AID 602440; in the data active = inhibition mostly above about 40%, no sharp cut-off; inactive = mostly below about 27%
SENP1 inh = inhibitors of human SENP1 SUMO protease catalytic domain; Q9P0U3; recombinant SENP1 catalytic domain, CyPet-SUMO1-YPet FRET cleavage; inhibition, % at 10 µM; 360,000 compounds, 0.21% hits; AID 624204;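 active = inhibition at least 30% at 10 µM, raw YFP signal under a set limit, fluorescence ratio 0.5 to 1.5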;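 also: 0% = enzyme with DMSO and 100% = no enzyme wells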
Target sequence (Q9P0U3 419-644 limits assumed): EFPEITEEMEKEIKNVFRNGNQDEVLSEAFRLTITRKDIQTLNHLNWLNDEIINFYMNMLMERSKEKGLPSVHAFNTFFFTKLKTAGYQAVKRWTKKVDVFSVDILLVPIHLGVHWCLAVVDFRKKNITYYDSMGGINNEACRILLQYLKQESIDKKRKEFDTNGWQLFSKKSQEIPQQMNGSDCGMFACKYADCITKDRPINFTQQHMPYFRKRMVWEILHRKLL
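System: Recombinant human SENP1 catalytic domain, His6-tagged | Incubation: Enzyme reaction for 50 min at room temperature, dark | Medium: Tris pH 8 with BME, BSA, NP40 and catalase | Also added: 25 nM SUMO1 FRET substrate | Compound: 10 µM single point, 0.5% DMSO | Measured by: FRET fluorescence in CFP and YFP emission channels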
An asterisk follows results filed as active; x = no result shown. An excerpt weighted towards active compounds, which were near 2.5% of everything screened.

SMILES | SENP6 inh | SENP8 block-1 | SENP7 block | SENP8 block-2 | SENP1 inh
NC(=S)N=Nc1c(O)n(C2OC(=O)c3ccccc32)c2ccccc12 (centres undefined) | -7 | -2 | -1 | 49* | 3
O=C(OCCO)c1c(C2=CCCCC2)oc2c1C(OCCO)CCC2 (centres undefined) | x | x | x | -2 | 1
CC(C)(C)OC(=O)N1CCC(C(=O)Nc2ccc(C(=O)N3CCCCC3)cc2)CC1 | x | x | x | 2 | 0
Cc1ccccc1-c1cc2nc(Oc3cccc(F)c3)n(C)c(=O)c2s1 | x | x | x | 30 | 2
COc1ccc(NC(=S)NC(NC(=O)CCl)C(Cl)(Cl)Cl)c([N+](=O)[O-])c1 (centres undefined) | -15 | -7 | 9 | 52* | 2
Cc1cc(C)nc(NC(=O)/C=C/c2ccccc2Cl)c1 | 83* | -4 | 81* | 3 | 9
Cc1cccc(NC(=S)NNC(=O)c2ccccc2Br)c1 | 68* | 11 | 16 | 7 | 3
CCN(CC)c1ccc(/C=N/NC(=O)c2ccc(Br)o2)cc1 | 70* | 34 | 49 | -292 | -39
O=[N+]([O-])c1cccc(-c2nc3ccc([N+](=O)[O-])cc3[nH]2)c1 | 99* | 94* | 93* | 15 | 1
CCOC(=O)c1ccccc1NC(=O)/C=C/C(=O)O | -27 | 1 | -1 | -176 | 2
CN(C)CCNc1ccc(CO)c2sc3ccc(O)cc3c(=O)c12 | x | x | x | 45* | 27
COc1cccc(C2C3=C(CC(C)(C)CC3=O)Nc3n[nH]c(C)c32)c1 (centres undefined) | -13 | -10 | -12 | -452 | 3
Cc1c(NC(=O)c2cc(Br)ccc2Cl)cccc1-n1cnnn1 | -17 | -4 | 14 | 2 | 3
CCC1(CC)CNC(=O)NC1 | x | x | x | 7 | 0
O=[N+]([O-])c1cc(Cl)cc(/C=N/n2cnnc2)c1O | -9 | -6 | -8 | 47* | 10
COc1ccc(-c2ccc(/C=C3\C(=O)N(c4ccccc4)N=C3c3ccccc3)o2)c([N+](=O)[O-])c1 | -8 | 4 | 3 | 46* | 0
COc1ccc(C(=O)NCc2ccc(-c3nc4ccccc4s3)cc2)cc1OC | -12 | 0 | 3 | -45 | 0
COc1ccc(-c2cn3cccc(C)c3n2)cc1F | 5 | 48 | 60* | -298 | -1
COc1ccc(C(=O)O/N=C(\N)c2ccccn2)c(OC)c1 | 22 | 8 | 32 | 3 | 0
CCOc1ncccc1C(=O)NNC(=O)CSc1ccc(Cl)cc1 | -2 | -9 | 6 | 0 | 2
O=C(c1ccc(COc2ccc(Cl)cc2Cl)o1)N1CCCC1 | -12 | -11 | 7 | 0 | 0
O=C1/C(=C\c2cc(Cl)c(O)c(Cl)c2)SC(=S)N1Cc1ccccc1 | x | x | x | 48* | -4
Cc1cc(-c2cc(C)c(N)cc2C)c(C)cc1N | x | x | x | 8 | 4
CC12CCC(O)CC1=CCC1C2CCC2(C)C(c3ccn[nH]3)CCC12 (centres undefined) | x | x | x | 13 | 2
CCOc1ccc(C2/C(=C(\O)c3ccc4c(c3)OCCO4)C(=O)C(=O)N2CCN2CCOCC2)cc1OC (centres undefined) | 3 | -13 | 4 | 8 | -3
SMILES | SENP6 inh | SENP8 block-1 | SENP7 block | SENP8 block-2 | SENP1 inh
O=C1/C(=C/c2cccs2)SC(=S)N1c1cccc(O)c1 | -22 | -6 | -14 | 48* | 2
COc1cc(-c2nnc(-c3ccccc3)o2)cc(OC)c1OC | -1 | 4 | 1 | -494 | 0
CN(C)c1ccc(C=C2SC(=S)N(Cc3ccco3)C2=O)cc1 | x | x | x | 48* | -27
O=C(O)CSc1ccc(NC(=O)Nc2ccccc2F)cc1 | -5 | 95* | 98* | 15 | 3
COc1ccc(Br)cc1/C=N/Nc1cccc(C(=O)O)c1 | 5 | -5 | 8 | -40 | -14
CN(/N=C/c1ccc2c(c1)OCO2)c1ccccc1 | 63* | 64* | 57* | 19 | 3
CCCOc1ncnc2c1[nH]c1ccccc12 | -4 | 0 | 5 | -105 | -14
O=C(NCCN1CCOCC1)/C(=C\c1ccc(Br)cc1)NC(=O)c1cccs1 | -7 | -7 | -5 | 7 | -46
OCCN1CCN(c2ncnc3c2ncn3[C@H]2CN(Cc3ccncc3)C[C@@H](CO)O2)CC1 | x | x | x | 8 | 0
COc1ccc(OC)c(NC(=O)CN2C(=O)C(C)N(c3ccc(C)cc3)C2=O)c1 (centres undefined) | -4 | -11 | -6 | 10 | 2
CC(=O)C[C@H](O)CC(=O)[C@H]1OC(=O)[C@@H](C)CCCCc2ccccc21 | 5 | -1 | 6 | 3 | 1
O=c1c(O)c(-c2ccccc2)oc2cc(O)cc(O)c12 | 17 | 10 | -8 | 36 | 9
Oc1ccccc1N=Nc1nc(-c2ccccc2)c(-c2ccccc2)[nH]1 | 0 | 4 | 9 | 51* | 48*
COc1ccc(-c2nc(-c3ccncc3)no2)cc1 | x | x | x | 13 | 0
C[C@@H]1Cc2c(O)c(O)cc(O)c2C(=O)O1 | -2 | 3 | 1 | 44* | -4
O=C(CCN1C(=O)/C(=C\C=C\c2ccccc2)SC1=S)Nc1cccc(C(=O)O)c1 | 53* | 55* | -11 | 24 | -11
Clc1ccc(N=c2ssnc2Cl)nc1 | 40 | 9 | 11 | 37 | 32*
CCSc1nnc(NC(=O)c2cnccn2)s1 | -3 | 7 | 4 | x | x
C/C(=N\Nc1cccc2cccnc12)c1ccc[nH]1 | 30 | 75* | 57* | 36 | -9
CCOC(=O)c1cccc(NC(=O)c2cccs2)c1 | 5 | -14 | 2 | 11 | 1
COc1ccc(C2C(C(C)=O)=C(O)C(=O)N2c2cccnc2)c(OC)c1 (centres undefined) | 6 | 3 | 11 | 3 | 3
N#C/C(=C(/O)c1ccc(F)cc1)c1nc2ccccc2s1 | 87* | 82* | 51* | -2 | -11
O=C(O)C(S)C(S)C(=O)O (centres undefined) | x | x | x | 49* | 3
CC(=O)Nc1ccc(NC(=O)CCC(=O)Oc2ccc(C)cc2)cc1 | 14 | 3 | -5 | 15 | -1
O=C(NCC[C@H]1CC[C@H](NS(=O)(=O)c2ccccc2F)[C@@H](CO)O1)c1ccc(F)cc1 | x | x | x | 11 | 0
SMILES | SENP6 inh | SENP8 block-1 | SENP7 block | SENP8 block-2 | SENP1 inh
COc1ccc(S(=O)(=O)Nc2cccc3c2O[C@H](CN(C)C(=O)Nc2ccccc2)[C@@H](C)CN([C@H](C)CO)C3=O)cc1 | -4 | 8 | -5 | -4 | 1
COc1cccc2sc3ccc(C#Cc4ccc(N)cc4)cc3c(=O)c12 | -2 | -10 | 14 | -24 | -13
O=C1N/C(=N/Nc2ccccc2)S/C1=C\c1ccccc1 | 27 | -6 | -3 | 20 | 105*
CNC(=O)c1ccc(OC2CSC2)cc1 | -20 | 1 | -5 | 21 | 0
CC(C)OC(=O)N(C)C[C@@H]1OCc2cn(nn2)CCCC(=O)N([C@@H](C)CO)C[C@H]1C | x | x | x | 6 | 0
O=c1[nH]c(-c2ccco2)nc2sc3c(c12)CCCC3 | 51* | 11 | 26 | -53 | -9
